Assay results from ChEMBL document CHEMBL1122413, “Chloralanyl and propargylglycyl dipeptides. Suicide substrate containing antibacterials” (1983).
≈ marks a conversion by molar mass, not a printed value. Where a SMILES comes first, the peptide text is derived from it. [ ]: non-standard residue; d: D form. Pra = C#CC[CH](N)C(=O)O

Key:
Escherichia coli = assay: Minimum inhibitory concentration against Escherichia coli; assay type: functional
Summary of the method: (§1)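 Agar dilution on defined peptide susceptibility medium with peptide in serial twofold dilutions. Strains subcultured on blood or chocolate agar. Inoculum from overnight culture in liquid peptide medium, diluted to approx 1×10^7 cfu/mL, applied by Steers replicator. Plates incubated overnight at 37 °C. MIC taken as lowest concentration permitting fewer than ten colonies at 16–18 h.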

Klebsiella aerogenes = assay: Minimum inhibitory concentration against Enterobacter aerogenes; assay type: functional; summary of the method: as §1
Enterobacter cloacae = assay: Minimum inhibitory concentration against Enterobacter cloacae; assay type: functional; summary of the method: as §1
Haemophilus influenzae = assay: Minimum inhibitory concentration against Hemophilus influenzae; assay type: functional
Summary of the method: (§2)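 Agar dilution on defined peptide susceptibility medium with hemin (25 μg/mL), NAD (25 μg/mL) and Isovitalex (1%) added, peptide in serial twofold dilutions. Colonies from overnight chocolate or blood agar resuspended in liquid peptide medium to 10⁸ cfu/mL, applied by Steers replicator. Incubation overnight at 37 °C under 7% CO₂. MIC: lowest concentration giving fewer than ten colonies at 16–18 h.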

Klebsiella pneumoniae = assay: Minimum inhibitory concentration against Klebsiella pneumoniae; assay type: functional; summary of the method: as §1
Morganella morganii = assay: Minimum inhibitory concentration against Morganella morganii; assay type: functional; summary of the method: as §1
Pseudomonas aeruginosa = assay: Minimum inhibitory concentration against Pseudomonas aeruginosa; assay type: functional; summary of the method: as §1
Proteus mirabilis = assay: Minimum inhibitory concentration against Proteus mirabilis; assay type: functional; summary of the method: as §1
Salmonella typhimurium = assay: Minimum inhibitory concentration against Salmonella Typhimurium; assay type: functional, Salmonella enterica subsp. enterica serovar Typhimurium; details: Salmonella enterica; summary of the method: as §1
Serratia marcescens = assay: Minimum inhibitory concentration against Serratia marcescens; assay type: functional; summary of the method: as §1
Shigella flexneri = assay: Minimum inhibitory concentration against Shigella flexneri; assay type: functional; summary of the method: as §1
[1] = test system: Staphylococcus epidermidis; assay: Minimum inhibitory concentration against Staphylococcus epidermidis; assay type: functional; summary of the method: as §1
Streptococcus agalactiae = assay: Minimum inhibitory concentration against Streptococcus agalactiae; assay type: functional; summary of the method: as §2
Staphylococcus aureus = assay: Minimum inhibitory concentration against Staphylococcus aureus; assay type: functional; summary of the method: as §1
Enterococcus faecalis = assay: Minimum inhibitory concentration against Streptococcus faecalis; assay type: functional; summary of the method: as §1
Streptococcus pyogenes = assay: Minimum inhibitory concentration against Streptococcus pyogenes; assay type: functional; summary of the method: as §2

| Structure (SMILES) | MIC (Escherichia coli) [µg/mL] | MIC (Klebsiella aerogenes) [µg/mL] | MIC (Enterobacter cloacae) [µg/mL] | MIC (Haemophilus influenzae) [µg/mL] | MIC (Klebsiella pneumoniae) [µg/mL] | MIC (Morganella morganii) [µg/mL] | MIC (Pseudomonas aeruginosa) [µg/mL] | MIC (Proteus mirabilis) [µg/mL] | MIC (Salmonella typhimurium) [µg/mL] | MIC (Serratia marcescens) [µg/mL] | MIC (Shigella flexneri) [µg/mL] | MIC [1] [µg/mL] | MIC (Streptococcus agalactiae) [µg/mL] | MIC (Staphylococcus aureus) [µg/mL] | MIC (Enterococcus faecalis) [µg/mL] | MIC (Streptococcus pyogenes) [µg/mL] |
| --- | --- | --- | --- | --- | --- | --- | --- | --- | --- | --- | --- | --- | --- | --- | --- | --- |
| C#CCC(N)C(=O)NC(CC#C)C(=O)O.O=C(O)C(F)(F)F (stereo not given) (H-[Pra]-[Pra]-OH; configuration not given here) | > 100 | > 100 | > 100 | > 100 | > 100 | > 100 | > 100 | > 100 | > 100 | > 100 | > 100 | 3.12 | 6.25 | 12.5 | > 100 | > 100 |
| C#CC[C@@H](NC(=O)[C@H](C)N)C(=O)O.O=C(O)C(F)(F)F | > 100 | > 100 | > 100 | > 100 | > 100 | > 100 | > 100 | > 100 | > 100 | > 100 | > 100 | > 100 | > 100 | > 100 | > 100 | > 100 |
| C[C@H](N)C(=O)N[C@@H](CCl)C(=O)O.O=C(O)C(F)(F)F | > 100 | > 100 | > 100 | > 100 | > 100 | > 100 | > 100 | > 100 | > 100 | > 100 | > 100 | 0.0125 | 0.2 | 0.0125 | > 100 | > 100 |
| C#CC[C@H](N)C(=O)O | > 100 | > 100 | > 100 | > 100 | > 100 | > 100 | > 100 | > 100 | > 100 | > 100 | > 100 | > 100 | > 100 | > 100 | > 100 | > 100 |
| N[C@@H](CCl)C(=O)O | > 100 | > 100 | > 100 | > 100 | > 100 | > 100 | > 100 | > 100 | > 100 | > 100 | > 100 | 25 (≈ 202 µM) | 3.12 (≈ 25.3 µM) | 3.12 (≈ 25.3 µM) | > 100 | 3.12 (≈ 25.3 µM) |
| C#CCC(N)C(=O)N[C@@H](C)C(=O)O.O=C(O)C(F)(F)F (stereo not given in full) | > 100 | > 100 | > 100 | > 100 | > 100 | > 100 | > 100 | > 100 | > 100 | > 100 | > 100 | 3.12 | > 100 | 50 | > 100 | > 100 |
| C#CC[C@H](NC(=O)[C@@H](N)CCl)C(=O)O.O=C(O)C(F)(F)F | 3.12 | 25 | 25 | 1.56 | > 100 | > 100 | > 100 | > 100 | > 100 | > 100 | 3.12 | 0.05 | 0.39 | 0.1 | 3.12 | 25 |
| C#CC[C@H](NC(=O)[C@H](C)N)C(=O)O.O=C(O)C(F)(F)F | > 100 | > 100 | > 100 | > 100 | > 100 | > 100 | > 100 | > 100 | > 100 | > 100 | > 100 | 1.56 | 100 | > 100 | 100 | > 100 |
| C#CC[C@@H](N)C(=O)O | > 100 | > 100 | > 100 | > 100 | > 100 | > 100 | > 100 | > 100 | > 100 | > 100 | > 100 | > 100 | > 100 | 50 (≈ 442 µM) | > 100 | > 100 |
| C#CCC(NC(=O)[C@H](N)CCl)C(=O)O.O=C(O)C(F)(F)F (stereo not given in full) | > 100 | > 100 | > 100 | > 100 | > 100 | > 100 | > 100 | > 100 | > 100 | > 100 | > 100 | > 100 | > 100 | > 100 | > 100 | > 100 |
| N[C@@H](CCl)C(=O)N[C@@H](CCl)C(=O)O.O=C(O)C(F)(F)F | 1.56 | 25 | 12.5 | 1.56 | > 100 | 50 | > 100 | 50 | > 100 | > 100 | 12.5 | 0.05 | 0.39 | 0.05 | 3.12 | 1.56 |
| C#CC[C@H](NC(=O)[C@@H](N)CC#C)C(=O)O.O=C(O)C(F)(F)F (H-[Pra]-[Pra]-OH) | 25 | > 100 | 50 | > 100 | > 100 | > 100 | > 100 | > 100 | > 100 | > 100 | 12.5 | 0.78 | 3.12 | 3.12 | > 100 | > 100 |
| C[C@@H](NC(=O)[C@H](N)CCl)C(=O)O.O=C(O)C(F)(F)F | > 100 | > 100 | > 100 | > 100 | > 100 | > 100 | > 100 | > 100 | > 100 | > 100 | > 100 | > 100 | > 100 | > 100 | > 100 | > 100 |
| C[C@@H](N)C(=O)N[C@H](CCl)C(=O)O.O=C(O)C(F)(F)F | > 100 | > 100 | > 100 | > 100 | > 100 | > 100 | > 100 | > 100 | > 100 | > 100 | > 100 | > 100 | > 100 | > 100 | > 100 | > 100 |
| C#CC[C@@H](NC(=O)[C@H](N)CCl)C(=O)O.O=C(O)C(F)(F)F | > 100 | > 100 | > 100 | > 100 | > 100 | > 100 | > 100 | > 100 | > 100 | > 100 | > 100 | > 100 | > 100 | > 100 | > 100 | > 100 |
| CCC[C@H](N)C(=O)N[C@@H](CCl)C(=O)O.O=C(O)C(F)(F)F | 1.56 | > 100 | 6.25 | 0.78 | > 100 | 50 | > 100 | 12.5 | > 100 | > 100 | > 100 | 0.025 | 0.2 | 0.025 | 0.39 | > 100 |
| C#CCC(NC(=O)[C@H](C)N)C(=O)O.O=C(O)C(F)(F)F (stereo not given in full) | > 100 | > 100 | > 100 | > 100 | > 100 | > 100 | > 100 | > 100 | > 100 | > 100 | > 100 | 3.12 | 50 | > 100 | > 100 | > 100 |
| N[C@H](CCl)C(=O)O | 6.25 (≈ 50.6 µM) | 12.5 (≈ 101 µM) | 100 (≈ 809 µM) | 6.25 (≈ 50.6 µM) | 100 (≈ 809 µM) | > 100 | > 100 | > 100 | 100 (≈ 809 µM) | 25 (≈ 202 µM) | 50 (≈ 405 µM) | 25 (≈ 202 µM) | 12.5 (≈ 101 µM) | 12.5 (≈ 101 µM) | 50 (≈ 405 µM) | 12.5 (≈ 101 µM) |
| C[C@H](N)C(=O)N[C@H](CCl)C(=O)O.O=C(O)C(F)(F)F | > 100 | > 100 | > 100 | > 100 | > 100 | > 100 | > 100 | > 100 | > 100 | > 100 | > 100 | > 100 | > 100 | > 100 | > 100 | > 100 |
| C[C@@H](N)C(=O)N[C@H](C)C(=O)O.O=C(O)C(F)(F)F | > 100 | > 100 | > 100 | > 100 | > 100 | > 100 | > 100 | > 100 | > 100 | > 100 | > 100 | > 100 | > 100 | > 100 | > 100 | > 100 |
